Tests used:
Format in all cases: functional
SF-539 = assay: Antiproliferative activity was determined for 50% growth inhibition against human CNS SF-539 cell line
Procedure, shortened: (§1)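 Human cancer cell lines from the roughly 55-line panel. GI50 is the concentration giving 50% growth inhibition. The test range was 10^-4 to 10^-8 M. Values outside the range were set to the minimum (10^-8 M) or the maximum (10^-4 M).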

DU-145 = assay: Antiproliferative activity was determined for 50% growth inhibition against human Prostate DU-145 cell line; procedure, shortened: as §1
HOP-62 = assay: Antiproliferative activity was determined for 50% growth inhibition against human lung HOP-62 cell line; procedure, shortened: as §1
HCT-116 = assay: Antiproliferative activity was determined for 50% growth inhibition against human colon HCT116 cell line; procedure, shortened: as §1
MDA-MB-435 = assay: Antiproliferative activity was determined for 50% growth inhibition against human breast MDA-MB-435 cell line; procedure, shortened: as §1
OVCAR-3 = assay: Antiproliferative activity was determined for 50% growth inhibition against human ovarian OVCAR-3 cell line; procedure, shortened: as §1
SN12C = assay: Antiproliferative activity was determined for 50% growth inhibition against human renal SN12C cell line; procedure, shortened: as §1
UACC-62 = assay: Antiproliferative activity was determined for 50% growth inhibition against human melanoma UACC-62 cell line; procedure, shortened: as §1
[1] = test system: Panel (Carcinoma cell lines); assay: Mean graph midpoint for growth inhibition of all human cancer cell lines; parameters: unit: µM
Procedure, shortened: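 Mean graph midpoint across all cell lines successfully tested in the roughly 55-line human cancer panel. Each line's GI50 is the 50% growth-inhibition concentration, tested over 10^-4 to 10^-8 M. Out-of-range values were set to 10^-8 M or 10^-4 M before averaging.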

| SMILES | GI50 (SF-539) [µM] | GI50 (DU-145) [µM] | GI50 (HOP-62) [µM] | GI50 (HCT-116) [µM] | GI50 (MDA-MB-435) [µM] | GI50 (OVCAR-3) [µM] | GI50 (SN12C) [µM] | GI50 (UACC-62) [µM] | MGM [1] | GI50 (SF-539; Homo sapiens, SF-539) [µM] | GI50 (DU-145; Homo sapiens, DU-145) [µM] | GI50 (HOP-62; Homo sapiens, HOP-62) [µM] | GI50 (HCT-116; Homo sapiens, HCT-116) [µM] | GI50 (MDA-MB-435; Homo sapiens, MDA-MB-435) [µM] | GI50 (OVCAR-3; Homo sapiens, OVCAR-3) [µM] | GI50 (SN12C; Homo sapiens, SN12C) [µM] | GI50 (UACC-62; Homo sapiens, UACC-62) [µM] |
| --- | --- | --- | --- | --- | --- | --- | --- | --- | --- | --- | --- | --- | --- | --- | --- | --- | --- |
| COc1cc2c(cc1OC)-c1c(c3cc(OC)c(OC)cc3c(=O)n1CCCNCCO)C2=O.Cl | 0.16 | 0.07 | 0.15 | 0.39 | 1.43 | 2.28 | 0.11 | 0.73 | 0.68 | – | – | – | – | – | – | – | – |
| COc1cc2c3c(n(CCCNCCCO)c(=O)c2cc1OC)-c1cc2c(cc1C3=O)OCO2 | – | – | – | – | – | – | – | – | 0.2 | 0.01 | 0.01 | 0.03 | 0.04 | 0.47 | 1.19 | 0.01 | 0.01 |
| COc1cc2c(cc1OC)-c1c(c3cc(OC)c(OC)cc3c(=O)n1CCCBr)C2=O | – | – | – | – | – | – | – | – | 6.91 | 2.58 | 1.92 | 1.87 | 3.53 | 11.7 | 60.1 | 3.15 | 1.91 |
| O=C1c2ccccc2-c2c1c1ccccc1c(=O)n2O | – | – | – | – | – | – | – | – | 29.5 | 15.3 | 40.2 | 56.6 | 24.3 | 29.1 | 30.2 | 35.7 | 21.5 |
| COc1cc2c3c(n(CCCCl)c(=O)c2cc1OC)-c1cc2c(cc1C3=O)OCO2 | – | – | – | – | – | – | – | – | 47.9 | 40.7 | 16.8 | 40.4 | 72.6 | 80.5 | > 100 | 24 | 68.6 |
| COc1cc2c(cc1OC)-c1c(c3cc(OC)c(OC)cc3c(=O)n1CCCNCCCO)C2=O | 0.08 | 0.1 | 0.07 | – | 1.09 | – | – | – | 0.55 | – | – | – | 0.46 | – | 1.9 | 0.15 | 1.51 |
| COc1cc2c(cc1OC)-c1c(c3cc(OC)c(OC)cc3c(=O)n1CCCNCCCCO)C2=O.Cl | 0.59 | 0.21 | – | – | – | – | 0.28 | – | 1.47 | – | – | 0.26 | 0.81 | 2.09 | 5.49 | – | 1.76 |
| COc1cc2c3c(n(CCCN)c(=O)c2cc1OC)-c1cc2c(cc1C3=O)OCO2.Cl | – | – | – | – | – | – | – | – | 0.16 | 0.26 | 0.04 | 0.06 | 0.13 | 1.21 | 0.31 | 0.31 | 0.25 |
| O=C1c2ccccc2-c2c1c1ccccc1c(=O)n2CCO | – | – | – | – | – | – | – | – | 14.5 | 12.2 | 16.4 | 5.62 | 4.95 | 76.7 | 74.2 | 16.4 | 18.2 |
| COc1cc2c(cc1OC)-c1c(c3cc(OC)c(OC)cc3c(=O)n1CCCNCCCCO)C2=O | 0.06 | 0.1 | 0.14 | 0.71 | 2.36 | 3.52 | 0.11 | 1.67 | 0.85 | – | – | – | – | – | – | – | – |
| COc1cc2c3c(n(CCCNCCO)c(=O)c2cc1OC)-c1ccc2ccccc2c1C3=O | – | – | – | – | – | – | – | – | 0.19 | 0.22 | 0.28 | 0.17 | 0.18 | 0.42 | 0.27 | 0.15 | 0.16 |
| CCCCn1c2c(c3cc(OC)c(OC)cc3c1=O)Cc1cc3c(cc1-2)OCO3 | – | – | – | – | – | – | – | – | 21.3 | 3.4 | 5.37 | 12 | 13.2 | 92.4 | 91.9 | 21.7 | 6.51 |
| COc1cc2c3c(n(C)c(=O)c2cc1OC)-c1cc2c(cc1C3)OCO2 | – | – | – | – | – | – | – | – | 43.7 | 61.2 | 42.5 | 11.8 | 42.9 | > 100 | > 100 | 43.6 | 50 |
| O=C1c2ccccc2-c2c1c1ccccc1c(=O)n2CCCO | – | – | – | – | – | – | – | – | 10.3 | 52.5 | 9.56 | 4.89 | 3.64 | 39.7 | 28.8 | 6.49 | 16.2 |

Reference: ChEMBL document CHEMBL1133678, “Synthesis of new indeno[1,2-c]isoquinolines: cytotoxic non-camptothecin topoisomerase I inhibitors” (2000)
